The values below come from ChEMBL document CHEMBL1150387, “Development and experimental validation of a docking strategy for the generation of kinase-targeted libraries” (J Med Chem, 2008).

For test [1], the target named is Vascular endothelial growth factor receptor 1 (Homo sapiens) (UniProt P17948). Description: Inhibition of FLT1 at 10 uM by HTRF assay relative to control. The method in brief: (§1)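 HTRF kinase assay, one panel of kinases. Inhibitor stock 50 µM in 100% DMSO; tested at 10 µM. ATP and substrate at final levels near Km. Final buffer: 50 mM Hepes/NaOH pH 7.4, 40 µM Na3VO4, 0.005% Tween-20, 1 mM DTT, MnCl2 or MgCl2 at kinase-dependent levels. Started by adding ATP/substrate. Reaction run at room temperature, time varied by kinase. Detection mix in 50 mM Hepes pH 7.4, 0.1% BSA, 150 mM KF, incubated ≥1 h at room temperature. Activity expressed as % of uninhibited control; n=2.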
For orientation: In TR-FRET formats the signal depends on donor and acceptor labels being close together.

Test [2] has as its target T1, Ephrin type-B receptor 4 (Homo sapiens) (UniProt P54760).
T1 sequence (whole entry): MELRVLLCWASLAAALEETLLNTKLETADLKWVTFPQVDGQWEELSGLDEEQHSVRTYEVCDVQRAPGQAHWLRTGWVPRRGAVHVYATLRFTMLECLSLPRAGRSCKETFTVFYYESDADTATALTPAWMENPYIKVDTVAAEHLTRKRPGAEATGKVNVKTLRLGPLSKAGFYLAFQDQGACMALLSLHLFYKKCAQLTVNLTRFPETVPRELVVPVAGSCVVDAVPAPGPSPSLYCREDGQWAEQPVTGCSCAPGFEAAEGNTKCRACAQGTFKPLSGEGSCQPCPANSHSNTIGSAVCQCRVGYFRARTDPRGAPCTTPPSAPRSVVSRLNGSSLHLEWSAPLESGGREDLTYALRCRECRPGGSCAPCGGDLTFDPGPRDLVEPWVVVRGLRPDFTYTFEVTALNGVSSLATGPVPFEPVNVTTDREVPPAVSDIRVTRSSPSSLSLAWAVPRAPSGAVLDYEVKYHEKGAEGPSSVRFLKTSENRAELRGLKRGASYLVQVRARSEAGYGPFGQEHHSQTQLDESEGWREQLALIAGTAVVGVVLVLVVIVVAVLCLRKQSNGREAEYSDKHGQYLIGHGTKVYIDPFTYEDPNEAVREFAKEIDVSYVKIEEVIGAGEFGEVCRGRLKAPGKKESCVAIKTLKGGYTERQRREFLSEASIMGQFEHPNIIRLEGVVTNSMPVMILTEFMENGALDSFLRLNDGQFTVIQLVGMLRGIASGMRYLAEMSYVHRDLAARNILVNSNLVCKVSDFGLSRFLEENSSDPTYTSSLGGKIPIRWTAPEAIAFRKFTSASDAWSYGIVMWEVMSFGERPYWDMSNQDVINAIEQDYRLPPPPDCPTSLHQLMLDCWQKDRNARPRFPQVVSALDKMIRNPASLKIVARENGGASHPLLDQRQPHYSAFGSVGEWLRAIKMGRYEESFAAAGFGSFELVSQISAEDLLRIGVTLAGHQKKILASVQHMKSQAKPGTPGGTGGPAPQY
Nature of the test: Inhibition of EphB4 at 10 uM by HTRF assay relative to control. In a few lines: as §1

Test [3] addresses Cyclin-dependent kinase 1 (Homo sapiens) (UniProt P06493). Description: Inhibition of CDK1 at 10 uM by HTRF assay relative to control. In a few lines:
as §1

Test [4] addresses Cyclin-dependent kinase 2 (Homo sapiens) (UniProt P24941). Nature of the test: Inhibition of CDK2 at 10 uM by HTRF assay relative to control. The method in brief:
as §1

For test [5], the target named is T2, Serine/threonine-protein kinase Chk1 (Homo sapiens) (UniProt O14757).
T2 sequence (whole entry): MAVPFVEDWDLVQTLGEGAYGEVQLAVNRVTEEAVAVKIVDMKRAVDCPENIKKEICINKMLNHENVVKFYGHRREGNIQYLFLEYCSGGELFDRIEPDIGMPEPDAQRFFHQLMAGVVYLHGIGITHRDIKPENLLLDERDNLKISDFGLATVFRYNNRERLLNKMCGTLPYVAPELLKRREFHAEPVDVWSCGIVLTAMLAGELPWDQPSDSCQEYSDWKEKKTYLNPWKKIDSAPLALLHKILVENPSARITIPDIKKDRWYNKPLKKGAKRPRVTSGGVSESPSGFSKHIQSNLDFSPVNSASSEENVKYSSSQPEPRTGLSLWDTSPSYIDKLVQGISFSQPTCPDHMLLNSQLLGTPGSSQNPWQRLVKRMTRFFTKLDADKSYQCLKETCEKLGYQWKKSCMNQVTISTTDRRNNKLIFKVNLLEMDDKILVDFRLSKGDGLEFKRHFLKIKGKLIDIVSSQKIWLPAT
Nature of the test: Inhibition of CHK1 at 10 uM by HTRF assay relative to control. The method in brief:
as §1

For test [6], the target named is T3, Calcium/calmodulin-dependent protein kinase type IV (Homo sapiens) (UniProt Q16566).
T3 sequence (whole entry): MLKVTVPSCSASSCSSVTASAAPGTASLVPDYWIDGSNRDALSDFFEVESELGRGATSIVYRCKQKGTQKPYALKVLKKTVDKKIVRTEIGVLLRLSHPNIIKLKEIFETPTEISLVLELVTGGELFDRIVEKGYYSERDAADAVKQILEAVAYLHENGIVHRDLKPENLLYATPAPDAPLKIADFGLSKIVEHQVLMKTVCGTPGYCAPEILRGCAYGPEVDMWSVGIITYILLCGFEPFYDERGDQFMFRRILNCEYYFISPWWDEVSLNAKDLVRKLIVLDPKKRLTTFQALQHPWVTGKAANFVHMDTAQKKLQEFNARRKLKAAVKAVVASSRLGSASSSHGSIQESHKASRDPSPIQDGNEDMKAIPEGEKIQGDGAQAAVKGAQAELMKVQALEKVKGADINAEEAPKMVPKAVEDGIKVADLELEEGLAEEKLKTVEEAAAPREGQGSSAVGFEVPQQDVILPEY
Nature of the test: Inhibition of CaMK4 at 10 uM by HTRF assay relative to control. The method in brief:
as §1

For test [7], the target named is Protein kinase C gamma type (Homo sapiens) (UniProt P05129). Description: Inhibition of PKCgamma at 10 uM by HTRF assay relative to control. In a few lines:
as §1

The target of test [8] is Protein kinase C alpha type (Homo sapiens) (UniProt P17252). Nature of the test: Inhibition of PKCalpha at 10 uM by HTRF assay relative to control. In a few lines:
as §1

Test [9] addresses Ribosomal protein S6 kinase beta-1 (Homo sapiens) (UniProt P23443). Description: Inhibition of p70S6K at 10 uM by HTRF assay relative to control. The method in brief: as §1
The target in test [10] is Proto-oncogene tyrosine-protein kinase Src (Homo sapiens) (UniProt P12931). Nature of the test: Inhibition of Src at 10 uM by HTRF assay relative to control. In a few lines:
as §1

The target of test [11] is Tyrosine-protein kinase Fes/Fps (Homo sapiens) (UniProt P07332). Description: Inhibition of FES at 10 uM by HTRF assay relative to control. In a few lines:
as §1

Test [12] deals with High affinity nerve growth factor receptor (Homo sapiens) (UniProt P04629). Nature of the test: Inhibition of TrkA at 10 uM by HTRF assay relative to control. In a few lines: as §1
For test [13], the target named is Vascular endothelial growth factor receptor 2 (Homo sapiens) (UniProt P35968). Description: Inhibition of KDR at 10 uM by HTRF assay relative to control. In a few lines:
as §1

Sequence of Ribosomal protein S6 kinase beta-1 (Homo sapiens) (P23443 whole entry, looked up): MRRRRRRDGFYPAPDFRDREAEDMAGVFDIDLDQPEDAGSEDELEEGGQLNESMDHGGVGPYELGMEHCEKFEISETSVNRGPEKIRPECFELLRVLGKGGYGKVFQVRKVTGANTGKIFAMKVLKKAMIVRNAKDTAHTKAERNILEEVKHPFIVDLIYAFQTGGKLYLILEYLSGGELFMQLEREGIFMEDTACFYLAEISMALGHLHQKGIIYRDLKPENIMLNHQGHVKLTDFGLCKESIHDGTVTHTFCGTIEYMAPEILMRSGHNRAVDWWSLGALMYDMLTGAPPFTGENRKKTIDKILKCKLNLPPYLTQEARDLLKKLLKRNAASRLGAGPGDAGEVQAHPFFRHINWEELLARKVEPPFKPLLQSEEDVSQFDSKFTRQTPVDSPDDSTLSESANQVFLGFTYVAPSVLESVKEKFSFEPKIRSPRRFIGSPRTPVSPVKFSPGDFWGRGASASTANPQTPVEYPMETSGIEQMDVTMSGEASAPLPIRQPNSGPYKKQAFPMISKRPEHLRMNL
Sequence of Cyclin-dependent kinase 1 (Homo sapiens) (P06493 whole entry, looked up): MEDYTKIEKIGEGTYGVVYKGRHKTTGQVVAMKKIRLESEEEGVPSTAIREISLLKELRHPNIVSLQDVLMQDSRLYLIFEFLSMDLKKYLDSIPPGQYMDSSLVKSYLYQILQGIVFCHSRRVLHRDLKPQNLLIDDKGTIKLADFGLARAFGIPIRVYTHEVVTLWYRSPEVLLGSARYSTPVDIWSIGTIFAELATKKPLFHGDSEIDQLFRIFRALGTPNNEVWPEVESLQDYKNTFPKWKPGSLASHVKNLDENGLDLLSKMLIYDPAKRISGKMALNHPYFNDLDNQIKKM
Sequence of Vascular endothelial growth factor receptor 1 (Homo sapiens) (P17948 whole entry): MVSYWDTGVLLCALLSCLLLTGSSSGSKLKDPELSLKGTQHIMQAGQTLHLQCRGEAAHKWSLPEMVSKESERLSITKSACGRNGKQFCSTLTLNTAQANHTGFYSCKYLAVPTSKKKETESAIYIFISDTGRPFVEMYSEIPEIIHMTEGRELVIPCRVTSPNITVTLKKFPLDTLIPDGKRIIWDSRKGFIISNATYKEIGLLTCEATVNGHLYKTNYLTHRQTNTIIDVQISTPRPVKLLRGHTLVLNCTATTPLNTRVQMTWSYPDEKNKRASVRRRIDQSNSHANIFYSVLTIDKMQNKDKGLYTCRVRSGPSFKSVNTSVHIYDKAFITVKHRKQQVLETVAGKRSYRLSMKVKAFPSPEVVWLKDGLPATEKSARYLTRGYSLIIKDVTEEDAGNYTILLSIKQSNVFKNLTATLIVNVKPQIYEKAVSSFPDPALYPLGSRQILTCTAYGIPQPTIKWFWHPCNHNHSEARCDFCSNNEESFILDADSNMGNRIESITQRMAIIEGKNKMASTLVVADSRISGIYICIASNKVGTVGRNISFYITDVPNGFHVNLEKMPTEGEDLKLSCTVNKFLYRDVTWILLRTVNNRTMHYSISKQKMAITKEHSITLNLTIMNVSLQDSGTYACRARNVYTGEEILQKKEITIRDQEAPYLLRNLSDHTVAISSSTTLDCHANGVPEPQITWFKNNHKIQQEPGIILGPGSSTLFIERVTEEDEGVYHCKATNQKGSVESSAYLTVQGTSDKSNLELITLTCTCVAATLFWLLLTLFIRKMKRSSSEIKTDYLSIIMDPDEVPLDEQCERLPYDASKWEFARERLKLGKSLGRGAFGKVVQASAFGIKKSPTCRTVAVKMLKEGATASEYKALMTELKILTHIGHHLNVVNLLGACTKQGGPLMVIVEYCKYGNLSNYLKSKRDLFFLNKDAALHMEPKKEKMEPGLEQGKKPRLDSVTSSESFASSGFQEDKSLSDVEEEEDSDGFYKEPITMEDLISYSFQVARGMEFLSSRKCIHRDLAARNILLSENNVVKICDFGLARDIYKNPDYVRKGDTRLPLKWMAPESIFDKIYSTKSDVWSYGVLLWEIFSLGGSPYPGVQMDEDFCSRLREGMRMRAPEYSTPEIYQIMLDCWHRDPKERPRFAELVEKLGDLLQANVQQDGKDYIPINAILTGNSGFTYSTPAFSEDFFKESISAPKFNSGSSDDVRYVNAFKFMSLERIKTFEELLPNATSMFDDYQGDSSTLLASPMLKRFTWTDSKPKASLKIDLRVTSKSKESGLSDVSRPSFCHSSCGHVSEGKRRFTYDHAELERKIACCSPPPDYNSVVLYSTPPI
Sequence of Vascular endothelial growth factor receptor 2 (Homo sapiens) (P35968 whole entry): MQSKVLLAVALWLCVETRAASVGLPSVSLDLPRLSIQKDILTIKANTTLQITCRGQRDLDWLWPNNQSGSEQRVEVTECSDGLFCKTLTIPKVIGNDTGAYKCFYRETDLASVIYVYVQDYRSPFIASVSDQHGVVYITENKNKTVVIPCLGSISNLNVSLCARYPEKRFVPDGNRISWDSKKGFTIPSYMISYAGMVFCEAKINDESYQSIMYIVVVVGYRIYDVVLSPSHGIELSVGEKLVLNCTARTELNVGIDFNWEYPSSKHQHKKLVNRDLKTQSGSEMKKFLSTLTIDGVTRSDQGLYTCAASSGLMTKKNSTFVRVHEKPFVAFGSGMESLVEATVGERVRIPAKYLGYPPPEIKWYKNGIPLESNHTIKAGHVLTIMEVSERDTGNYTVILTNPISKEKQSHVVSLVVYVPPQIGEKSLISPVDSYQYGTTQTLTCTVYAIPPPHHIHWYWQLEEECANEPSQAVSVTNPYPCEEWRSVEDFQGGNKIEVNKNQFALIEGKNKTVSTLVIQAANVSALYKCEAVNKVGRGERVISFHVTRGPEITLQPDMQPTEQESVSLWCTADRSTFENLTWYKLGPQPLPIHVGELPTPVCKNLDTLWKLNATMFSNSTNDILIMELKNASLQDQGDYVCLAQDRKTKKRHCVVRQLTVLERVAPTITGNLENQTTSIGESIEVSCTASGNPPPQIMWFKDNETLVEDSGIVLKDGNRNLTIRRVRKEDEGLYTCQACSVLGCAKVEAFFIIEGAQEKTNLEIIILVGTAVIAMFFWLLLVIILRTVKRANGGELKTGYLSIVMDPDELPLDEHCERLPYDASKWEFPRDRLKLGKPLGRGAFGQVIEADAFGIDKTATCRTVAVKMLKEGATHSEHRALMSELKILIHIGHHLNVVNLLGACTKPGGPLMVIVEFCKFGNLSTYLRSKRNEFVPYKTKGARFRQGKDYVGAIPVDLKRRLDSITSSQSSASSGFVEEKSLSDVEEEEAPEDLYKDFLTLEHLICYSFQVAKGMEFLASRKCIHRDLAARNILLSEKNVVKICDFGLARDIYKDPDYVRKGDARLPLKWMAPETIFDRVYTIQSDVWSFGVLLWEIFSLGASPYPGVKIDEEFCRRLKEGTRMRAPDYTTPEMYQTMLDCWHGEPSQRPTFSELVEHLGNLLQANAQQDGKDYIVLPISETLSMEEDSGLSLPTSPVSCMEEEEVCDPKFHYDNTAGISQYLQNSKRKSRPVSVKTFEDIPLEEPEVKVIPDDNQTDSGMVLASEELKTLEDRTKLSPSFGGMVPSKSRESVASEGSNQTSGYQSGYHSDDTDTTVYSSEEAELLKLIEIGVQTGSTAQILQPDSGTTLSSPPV
Sequence of High affinity nerve growth factor receptor (Homo sapiens) (P04629 33-796 limits assumed): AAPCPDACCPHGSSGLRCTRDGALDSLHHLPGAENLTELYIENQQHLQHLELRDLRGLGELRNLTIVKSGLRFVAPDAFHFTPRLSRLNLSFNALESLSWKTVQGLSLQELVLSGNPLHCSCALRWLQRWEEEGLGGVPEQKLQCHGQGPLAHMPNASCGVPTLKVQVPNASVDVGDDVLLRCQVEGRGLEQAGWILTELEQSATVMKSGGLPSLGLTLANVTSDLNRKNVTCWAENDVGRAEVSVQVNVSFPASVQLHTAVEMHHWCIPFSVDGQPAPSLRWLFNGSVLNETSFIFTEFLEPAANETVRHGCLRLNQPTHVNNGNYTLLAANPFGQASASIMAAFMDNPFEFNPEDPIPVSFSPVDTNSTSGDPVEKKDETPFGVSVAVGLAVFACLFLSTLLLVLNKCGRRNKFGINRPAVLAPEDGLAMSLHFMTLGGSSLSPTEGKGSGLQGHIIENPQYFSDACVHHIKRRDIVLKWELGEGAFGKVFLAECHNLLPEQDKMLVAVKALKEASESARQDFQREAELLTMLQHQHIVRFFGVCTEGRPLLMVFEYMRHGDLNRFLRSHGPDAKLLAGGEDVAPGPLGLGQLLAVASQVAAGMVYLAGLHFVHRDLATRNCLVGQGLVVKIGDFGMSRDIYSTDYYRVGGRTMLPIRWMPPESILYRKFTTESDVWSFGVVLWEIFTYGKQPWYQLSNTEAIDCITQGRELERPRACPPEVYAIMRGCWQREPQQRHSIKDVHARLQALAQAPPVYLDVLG

`Cc1cccc(N(C)c2cc(Nc3cccc(C(=O)N4CCCC5CCCCC54)c3)ncn2)c1` (stereo not drawn): the inhibition (commonly the drop in the measured response relative to a control, in per cent) worked out at 8% in [1]; 0% in test [2]; 0% in test [3]; 4% in test [4]; 2% in test [5]; 0% in test [6]. Further, the inhibition in test [7] was 5%; in test [8], 0%; in [9], 12%; in test [10], 3%; in test [11] it was 7%; in test [12], 12%. In [13], this compound came in with an inhibition of 0%.

Consider `COC[C@@H]1CCCN1C(=O)[C@@H]1CCCN1c1nccc(Nc2ccccc2)n1`, for which the inhibition in test [1] turned out to be 1%; in test [2], 0%; in [3], 3%; in [4] it was 0%; in [5] it was 1%; in test [6], 0%. Moreover, the inhibition is 0% in test [7]; 0% in test [8]; 8% in [9]; 0% in [10]; 8% in [11]; 8% in test [12]. This compound also displayed an inhibition in test [13] of 4%.

Turning to `Cc1cccc(Nc2nccc(Nc3cccc(C(=O)NCc4ccc(N(C)C)cc4)c3)n2)c1`, the inhibition is 0% in test [1]; 0% in test [2]; 0% in test [3]; 1% in [4]; 6% in test [5]; 0% in test [6]. Also, the inhibition was 0% in [7]; 3% in test [8]; 9% in [9]; 8% in [10]; 10% in test [11]; 7% in test [12]. In [13], this compound gave an inhibition of 11%.

In the case of `Cc1cccc(N(C)c2cc(Nc3cccc(C(=O)N(C)CCc4ccccn4)c3)ncn2)c1`, the inhibition was found to be 3% in test [1]; 0% in test [2]; 0% in [3]; 21% in [4]; 6% in [5]; 0% in [6]. In addition, the inhibition in test [7] stood at 6%; in test [8], 5%; in [9], 9%; in [10], 15%; in test [11] it was 15%; in test [12], 10%. The inhibition in test [13] worked out at 31%.

Turning to `COC(=O)C(CO)NC(=O)[C@@H]1CCCN1c1nccc(Oc2cccc(C)c2)n1` (stereo partly drawn), the inhibition is 0% in test [1]; 0% in test [2]; 0% in [3]; 6% in [4]; 1% in [5]; 0% in [6]. The inhibition in test [7] was 4%; in test [8] it was 0%; in test [9] it was 5%; in test [10] it was 0%; in test [11], 0%; in [12], 4%. In [13], this compound came in with an inhibition of 5%.

For the compound `Cc1cccc(Nc2ncnc3c2CN(C(=O)c2ccc(N(C)C)c4ccccc24)CC3)c1`, the inhibition in test [1] was found to be 1%; in test [2] it was 0%; in [3], 0%; in test [4] it was 24%; in [5], 3%; in [6], 0%. Moreover, the inhibition in test [7] is 2%; in test [8] it was 0%; in test [9], 0%; in test [10], 0%; in test [11], 3%; in [12] it was 8%. For the same compound, the inhibition in test [13] amounted to 6%.

Consider `CN(C)c1ccc(C(=O)N2CCN(c3ncnc4c3CN(Cc3ccccc3)CC4)CC2)c2ccccc12`, for which the inhibition in test [1] was determined as 0%; in test [2], 0%; in test [3] it was 0%; in test [4], 5%; in test [5] it was 4%; in [6], 0%. The inhibition in test [7] came out at 4%; in test [8], 0%; in test [9] it was 3%; in [10], 0%; in [11], 2%; in test [12] it was 7%. Moreover, the inhibition in test [13] came to 3%.

As for `CN(C)CC(C)(C)CNC(=O)[C@@H]1CCCN1c1nccc(Nc2ccccc2)n1`, the inhibition was 12% in test [1]; 0% in test [2]; 0% in [3]; 9% in [4]; 6% in test [5]; 0% in test [6]. The inhibition in test [7] was 2%; in test [8], 0%; in test [9] it was 13%; in test [10], 0%; in test [11], 20%; in test [12], 6%. Further, the inhibition in [13] amounted to 5%.

As for `O=C(NCc1cccnc1)c1cccc(-c2ccc(Nc3ccc4ncsc4c3)nn2)c1`, the inhibition in [1] was found to be 43%; in [2], 0%; in test [3], 0%; in [4] it was 0%; in test [5], 6%; in test [6] it was 0%. For the same compound, the inhibition was found to be 28% in test [7]; 0% in test [8]; 79% in test [9]; 11% in [10]; 18% in [11]; 0% in [12]. This compound yielded an inhibition in test [13] of 62%.

In the case of `COc1ccc(NC(=O)Cc2ccc(Nc3cc(N(C)c4cccc(C)c4)ncn3)cc2)cn1`, the inhibition in test [1] was 20%; in test [2], 0%; in test [3], 0%; in test [4], 6%; in [5] it was 4%; in test [6], 0%. Also, the inhibition in test [7] turned out to be 5%; in [8], 0%; in test [9] it was 6%; in test [10] it was 1%; in test [11] it was 0%; in [12], 10%. This compound returned an inhibition in test [13] of 8%.

For `Nc1nc(N2CCOCC2)cc(N2CCC(C(=O)NCCc3ccc(O)cc3)CC2)n1`, the inhibition in [1] was found to be 0%; in test [2], 0%; in test [3], 0%; in [4] it was 5%; in test [5] it was 3%; in test [6], 0%. Further, the inhibition was 0% in [7]; 0% in test [8]; 6% in [9]; 2% in test [10]; 6% in [11]; 6% in [12]. The compound further came in with an inhibition in test [13] of 7%.
